Data on 21 compounds can be found in ChEMBL document CHEMBL1124879, “Inotropic "A" ring substituted sulmazole and isomazole analogues” (1990).

For test [1], the species on record is Cavia porcellus. In words: In vitro concentration required to give a 50% increase in basal contractile force in an isolated paced guinea pig papillary muscle preparation at 1mM; i = 'inactive'. In kind it is functional. Conditions: Muscle tissue. In a few lines: (§1)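 Isolated guinea pig papillary muscle, loaded at 500 mg, in Krebs-Henseleit with 2.5 mM Ca2+, gassed 95% O2-5% CO2, 34 °C. Paced with 1-ms rectangular pulses at 1.5 Hz, 20% above threshold voltage. Isometric tension recorded. Preparations not contracting uniformly after 60 min were rejected. pA50 is the -log concentration giving a 50% rise in basal force. Top concentrations tested were 0.2, 1 or 5 mM.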

The species named for test [2] is Cavia porcellus. In words: In vitro concentration required to give a 50% increase in basal contractile force in an isolated paced guinea pig papillary muscle preparation. In kind it is functional, Muscle tissue. Summed up:
as §1

Test [3] is filed under the species Canis familiaris. In words: The effective dose was measured to produce the 10%increase in heart rate. In kind it is functional, Canis lupus familiaris. In a few lines: (§2)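 Anesthetized open-chest beagle dogs, 8.5-13 kg, thiopentone induction, α-chloralose/pentobarbitone maintenance, single iv bolus at 0.1 mL/kg. Heart rate taken by tachograph. Doses (mg/kg iv) giving a 50% rise in dP/dt, a 30% fall in diastolic pressure and a 10% rise in heart rate were calculated from mean dose-response data.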

The species named for test [4] is Canis familiaris. Description: The effective dose to produce the 30%decrease in diastolic blood pressure. It counts as functional, Canis lupus familiaris, Artery. Summed up: as §2
Test [5] deals with Canis familiaris. In words: Maximum percentage increase in heart rate produced by the compound at a dose 0.3 mg/kg. It counts as functional, Canis lupus familiaris. In a few lines: (§3)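 Beagle dogs of either sex, 8.5-13 kg, anesthetized and open-chest. Induction with thiopentone sodium 30 mg/kg iv, then maintenance with α-chloralose 15 mg/kg plus pentobarbitone 6 mg/kg via a femoral vein cannula. Single iv bolus at 0.1 mL/kg, with vehicle bolus in every animal. Body temperature held at 37-38 °C. Maximal % change recorded for dP/dt, diastolic blood pressure and heart rate.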

For test [6], the system named is Canis familiaris. In words: Maximum percentage change in dP/dt, diastolic blood pressure and heart rate produced by the compound at a dose 0.3 mg/kg. In kind it is functional, Canis lupus familiaris, Artery. In a few lines: as §3
Test [7] is filed under the species Canis familiaris. In words: The effective dose to produce a maximum increase in dP/dt diastolic blood pressure and heart rate. In kind it is functional, Canis lupus familiaris, Artery. In a few lines: as §2
Test [8] concerns Canis familiaris. In words: Maximum percentage decrease in diastolic blood pressure produced by the compound at a dose 1 mg/kg. In kind it is functional, Canis lupus familiaris, Artery. Summed up: as §3
The species entered for test [9] is Cavia porcellus. Description: In vitro concentration required to give a 50% increase in basal contractile force in an isolated paced guinea pig papillary muscle preparation at 5mM; i = 'inactive'. In kind it is functional. Conditions: Muscle tissue. Summed up:
as §1

The subject of test [10] is Canis familiaris. Description: Maximum percentage change in dP/dt, diastolic blood pressure and heart rate produced by the compound at a dose of a mg/kg. In kind it is functional, Canis lupus familiaris, Artery. In a few lines: as §3
Test [11] relates to Canis familiaris. Description: Maximum percentage decrease in diastolic blood pressure produced by the compound at a dose 3 mg/kg. In kind it is functional, Canis lupus familiaris, Artery. In a few lines: as §3
For test [12], the species on record is Cavia porcellus. In words: In vitro concentration required to give a 50% increase in basal contractile force in an isolated paced guinea pig papillary muscle preparation at 0.2mM; i = 'inactive'. In kind it is functional. As to conditions: Muscle tissue. In a few lines:
as §1

The species entered for test [13] is Canis familiaris. In words: The effective dose was measured to produce the 10%increase in heart rate. It counts as functional, Canis lupus familiaris. Summed up: as §2
For test [14], the species on record is Canis familiaris. In words: The effective dose to produce the 30%decrease in diastolic blood pressure. In kind it is functional, Canis lupus familiaris, Artery. In a few lines: as §2
Test [15] relates to Canis familiaris. Description: Maximum percentage increase in heart rate produced by the compound at a dose of 3 mg/kg. In kind it is functional, Canis lupus familiaris. Summed up: as §3
Test [16] relates to Canis familiaris. Description: Maximum percentage change in dP/dt, diastolic blood pressure and heart rate produced by the compound at a dose 3.0 mg/kg. In kind it is functional, Canis lupus familiaris, Artery. In a few lines:
as §3

Test [17] has as its system Canis familiaris. In words: Maximum percentage decrease in diastolic blood pressure produced by the compound at a dose of 3.0 mg/kg. It counts as functional, Canis lupus familiaris, Artery. Summed up: as §3
For test [18], the system named is Canis familiaris. Description: Maximum percentage change in dP/dt, diastolic blood pressure and heart rate produced by the compound at a dose of 3.0 mg/kg. It counts as functional, Canis lupus familiaris, Artery. In a few lines:
as §3

Regarding `CNc1[nH]ccc2nc(-c3ccc(OC)cc3OC)nc1-2`, the pA50 entry in the test listed under Cavia porcellus [1] was “Weak inotropic effects”.
Turning to `COc1cc(SC)ccc1-c1nc2c(N)cncc2[nH]1`, in the test filed under Cavia porcellus [1], the pA50 entry is “Weak inotropic effects”.
On to `COc1cc([S+](C)[O-])ccc1-c1nc2cc(O)c[nH]c-2n1` (stereo not given), for which, in the test listed under Cavia porcellus [2], the pA50 was 3.75.
Take `COc1ccc(-c2nc3cc(C(C)=O)c[nH]c-3n2)c(OC)c1`: the pA50 entry in the test listed under Cavia porcellus [1] was “Weak inotropic effects”.
Compound `COc1cc([S+](C)[O-])ccc1-c1nc2c(OC)cncc2[nH]1` (stereo not given) yielded a pA50 in the test filed under Cavia porcellus [2] of 3.
As for `COc1ccc2[nH]c(-c3ccc([S+](C)[O-])cc3OC)nc2n1` (stereo not given), the pA50 in the test listed under Cavia porcellus [2] is 3.
The compound `COc1cc2[nH]c(-c3ccc([S+](C)[O-])cc3OC)nc2cn1` (stereo not given) returned a pA50 in the test filed under Cavia porcellus [2] of 3.76.
In general, ED50 refers to the dose at which the effect has come halfway, by size or by number of responders. In turn, `COc1cc([S+](C)[O-])ccc1-c1nc2cnccc2[nH]1` (stereo not given) [ISOMAZOLE] gave an ED10 HR in the test filed under Canis familiaris [3] of 0.056 mg/kg. The compound also registered an ED30 DBP in the test filed under Canis familiaris [4] of 0.16 mg/kg. Also, the Max increase with Canis familiaris [5] is 15%; in the test with Canis familiaris [6], 88%. The compound further showed an ED50 in the test listed under Canis familiaris [7] of 0.05 mg/kg. The same compound registered a Max decrease in the test with Canis familiaris [8] of 43%. Further, in the test listed under Cavia porcellus [2], the pA50 is on record as 4.64.
Compound `COc1ccc(-c2nc3cc[nH]cc-3n2)c(OC)c1` yielded a pA50 in the test listed under Cavia porcellus [2] of 4.01.
On to `COc1c[nH]c2nc(-c3ccc([S+](C)[O-])cc3OC)nc-2c1` (stereo not given), for which the pA50 in the test filed under Cavia porcellus [2] turned out to be 3.63.
In turn, `COc1cc([S+](C)[O-])ccc1-c1nc2[nH]ccc(OC)c-2n1` (stereo not given) registered a pA50 in the test filed under Cavia porcellus [2] of 4.1.
Turning to `COc1ccc(-c2nc3c(N)cncc3[nH]2)c(OC)c1`, in the test filed under Cavia porcellus [9], the pA50 entry is “Weak inotropic effects”.
Take `COc1cc([S+](C)[O-])ccc1-c1nc2c(OC)nccc2[nH]1` (stereo not given): the ED10 HR in the test listed under Canis familiaris [3] came to 0.28 mg/kg. The ED30 DBP in the test filed under Canis familiaris [4] amounted to 0.2 mg/kg. The Max increase in the test on Canis familiaris [10] worked out at 125%; with Canis familiaris [5] it was 10%. Besides, in the test listed under Canis familiaris [7], the ED50 was found to be 0.13 mg/kg. Also, in the test with Canis familiaris [11], the Max decrease came to 70%. The compound also had a pA50 in the test listed under Cavia porcellus [2] of 3.91.
`COc1cc([S+](C)[O-])ccc1-c1nc2cc(C)c[nH]c-2n1` (stereo not given) came in with a pA50 in the test filed under Cavia porcellus [2] of 3.73.
As for `COc1ccc(-c2nc3c(C)nccc3[nH]2)c(OC)c1`, the pA50 result in the test listed under Cavia porcellus [12] is “Weak inotropic effects”.
With `COc1cc([S+](C)[O-])ccc1-c1nc2c(N)cncc2[nH]1` (stereo not given), the pA50 in the test listed under Cavia porcellus [2] is given as 3.72.
In the test listed under Cavia porcellus [2], `COc1ccc(-c2nc3ccc[nH]c-3n2)c(OC)c1` showed a pA50 of 5.08.
Same read-out and setting: then `COc1cc([S+](C)[O-])ccc1-c1nc2cc(Cl)c[nH]c-2n1` (stereo not given), with 3.61.
Take `COc1cc([S+](C)[O-])ccc1-c1nc2cccnc2[nH]1` (stereo not given) [SULMAZOLE]: in the test listed under Canis familiaris [13], the ED10 HR is 0.5 mg/kg. The ED30 DBP in the test listed under Canis familiaris [14] is 1 mg/kg. Further, the Max increase with Canis familiaris [15] is reported as 20%; with Canis familiaris [16], 73%. The compound further gave an ED50 in the test listed under Canis familiaris [7] of 0.8 mg/kg. Besides, in the test on Canis familiaris [17], the Max decrease was found to be 36%. For the same compound, the pA50 in the test filed under Cavia porcellus [2] is 4.7.
`COc1cc([S+](C)[O-])ccc1-c1nc2cc(N)c[nH]c-2n1` (stereo not given) displayed an ED10 HR in the test filed under Canis familiaris [3] of 1.41 mg/kg. This compound also had an ED30 DBP in the test filed under Canis familiaris [4] of over 3 mg/kg. The Max increase in the test with Canis familiaris [18] came to 87%; in the test with Canis familiaris [15], 15%. In addition, the ED50 in the test listed under Canis familiaris [7] was determined as 0.5 mg/kg. Moreover, in the test with Canis familiaris [17], the Max decrease stood at 25%. For the same compound, in the test filed under Cavia porcellus [2], the pA50 is given as 4.01.
In the test filed under Cavia porcellus [2], `COc1ccc(-c2nc3cc(N)c[nH]c-3n2)c(OC)c1` had a pA50 of 4.8.
